Results published in ChEMBL document CHEMBL1221298, “InCl3 mediated one-pot multicomponent synthesis, anti-microbial, antioxidant and anticancer evaluation of 3-pyranyl indole derivatives” (Bioorg Med Chem Lett, 2010).
Converted amounts (≈) assume the structure as drawn. The source made the active and inactive calls. No cut-off for these calls is given here.

Legend:
Format in all cases: functional
[1] = test system: MCF7; assay: Cytotoxicity against human MCF7 cells after 24 hrs by MTT assay; conditions: MCF7, 24 h
Summary of the method: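 Exponentially growing cells plated at 10⁴ cells/well and allowed to attach, then exposed to test compounds or doxorubicin (dissolved in 0.1% DMSO, diluted in medium; range 1–100) for 24 h; controls received medium with 0.1% DMSO. MTT (1 mg/ml) added for 4 h at 37 °C, formazan dissolved in DMSO, absorbance read at 540 nm; % cytotoxicity calculated from blank-corrected absorbances versus control.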

[2] = test system: Staphylococcus aureus; assay: microbe, parasite or virus in culture; conditions: ATCC 9144, 24 h, read-out: IZ
[3] = test system: Bacillus cereus; assay: Antimicrobial activity against Bacillus cereus ATCC 11778 at 100 ug/ml after 24 hrs by paper disk diffusion method; conditions: ATCC 11778, 24 h, read-out: IZ
[4] = test system: Escherichia coli; assay: microbe, parasite or virus in culture; conditions: ATCC 25922, 24 h, read-out: IZ
[5] = test system: Klebsiella pneumoniae; assay: microbe, parasite or virus in culture; conditions: ATCC 11298, 24 h, read-out: IZ
[6] = test system: Staphylococcus aureus; assay: microbe, parasite or virus in culture; conditions: ATCC 9144, 24 h
[7] = test system: Bacillus cereus; assay: microbe, parasite or virus in culture; conditions: ATCC 11778, 24 h
[8] = test system: Escherichia coli; assay: microbe, parasite or virus in culture; conditions: ATCC 25922, 24 h
[9] = test system: Klebsiella pneumoniae; assay: microbe, parasite or virus in culture; conditions: ATCC 11298, 24 h
[10] = test system: Radical scavenging activity; assay: Antioxidant activity assessed as DPPH radical scavenging activity at 50 ug/ml
Summary of the method: (§1)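 Each test sample was mixed with 1 ml DPPH in methanol, incubated at 37 °C for 30 min, and read spectrophotometrically at 517 nm with a blank reading. Scavenging % was expressed as the absorbance decrease at 517 nm relative to DPPH solution without test sample.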

[11] = test system: Radical scavenging activity; assay: Antioxidant activity assessed as DPPH radical scavenging activity at 100 ug/ml; summary of the method: as §1
[12] = test system: Radical scavenging activity; assay: Antioxidant activity assessed as DPPH radical scavenging activity at 200 ug/ml; summary of the method: as §1
[13] = test system: Radical scavenging activity; assay: Antioxidant activity assessed as DPPH radical scavenging activity at 400 ug/ml; summary of the method: as §1
[14] = test system: Radical scavenging activity; assay: Antioxidant activity assessed as DPPH radical scavenging activity; summary of the method: as §1
[15] = Antioxidant activity assessed as ABTS radical scavenging activity at 50 ug/ml
Summary of the method: (§2)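 Test samples at 50, 100, 200 and 400 ug/ml were each mixed with 1 ml of freshly prepared ABTS radical cation solution, adjusted to absorbance 0.7–0.9 at 734 nm. Mixtures reacted 2 h in the dark, then absorbance was read at 734 nm against a blank. Scavenging % was taken as the absorbance decrease relative to ABTS solution without test sample.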

[16] = Antioxidant activity assessed as ABTS radical scavenging activity at 100 ug/ml; summary of the method: as §2
[17] = Antioxidant activity assessed as ABTS radical scavenging activity at 200 ug/ml; summary of the method: as §2
[18] = Antioxidant activity assessed as ABTS radical scavenging activity at 400 ug/ml; summary of the method: as §2
[19] = Antioxidant activity assessed as ABTS radical scavenging activity; summary of the method: as §2

Structure (SMILES) | MIC [6] [µg/mL] | MIC [7] [µg/mL] | MIC [8] [µg/mL] | MIC [9] [µg/mL] | IC50 [14] [µg/mL] | IC50 [19] [µg/mL] | zone of inhibition at 100 µg/mL [2] [mm] | zone of inhibition at 100 µg/mL [3] [mm] | zone of inhibition at 100 µg/mL [4] [mm] | zone of inhibition at 100 µg/mL [5] [mm] | Activity ([10]; at 50 µg/mL) [%] | Activity ([11]; at 100 µg/mL) [%] | Activity ([12]; at 200 µg/mL) [%] | Activity ([13]; at 400 µg/mL) [%] | Activity ([15]; at 50 µg/mL) [%] | Activity ([16]; at 100 µg/mL) [%] | Activity ([17]; at 200 µg/mL) [%] | Activity ([18]; at 400 µg/mL) [%] | also measured
COc1cccc2c1C(=O)c1c(O)c3c(c(O)c1C2=O)C[C@@](O)(C(=O)CO)C[C@@H]3O[C@H]1C[C@H](N)[C@H](O)[C@H](C)O1 [DOXORUBICIN] |  |  |  |  |  |  |  |  |  |  |  |  |  |  |  |  |  |  | GI50 [1]: 20 nM; TGI [1]: 210 nM
N#CC1=C(N)OC(c2c[nH]c3ccccc23)=C(C#N)C1c1cc(Br)c2c(c1)OCO2 (stereo not given) | 23.5 (≈ 50.9 µM) | 28.7 (≈ 62.2 µM) | 27.3 (≈ 59.2 µM) | 24.8 (≈ 53.8 µM) | 1779.24 (≈ 3860 µM) | > 1000 | 19 | 13 | 17 | 16 | 20.3 | 23.8 | 25.8 | 22.8 | 5.7 | 6.4 | 10 | 12.5 | 
O=C1O[C@H]([C@@H](O)CO)C(O)=C1O [ASCORBIC ACID] |  |  |  |  | < 50 | 650 (≈ 3690 µM) |  |  |  |  | 77.2 | 79.7 | 82.3 | 85.3 | 28.8 | 29.7 | 31.5 | 33.4 | 

Continued, in another order:

MIC [6] [µg/mL] | MIC [7] [µg/mL] | MIC [8] [µg/mL] | MIC [9] [µg/mL] | IC50 [14] [µg/mL] | IC50 [19] [µg/mL] | Structure (SMILES) | zone of inhibition at 100 µg/mL [2] [mm] | zone of inhibition at 100 µg/mL [3] [mm] | zone of inhibition at 100 µg/mL [4] [mm] | zone of inhibition at 100 µg/mL [5] [mm] | Activity ([10]; at 50 µg/mL) [%] | Activity ([11]; at 100 µg/mL) [%] | Activity ([12]; at 200 µg/mL) [%] | Activity ([13]; at 400 µg/mL) [%] | Activity ([15]; at 50 µg/mL) [%] | Activity ([16]; at 100 µg/mL) [%] | Activity ([17]; at 200 µg/mL) [%] | Activity ([18]; at 400 µg/mL) [%] | also measured
22.3 (≈ 63.3 µM) | 25.8 (≈ 73.2 µM) | 36.3 (≈ 103 µM) | 25.1 (≈ 71.2 µM) | 1590.74 (≈ 4510 µM) | > 1000 | Cc1ccc(C2C(C#N)=C(N)OC(c3c[nH]c4ccccc34)=C2C#N)cc1 (stereo not given) | 20 | 14 | 15 | 17 | 24.8 | 25.8 | 28.9 | 30.4 | 5.2 | 5.5 | 6.2 | 8.5 | 
13.4 (≈ 35.9 µM) | 19 (≈ 51 µM) | 21.5 (≈ 57.7 µM) | 17.5 (≈ 46.9 µM) |  |  | N#CC1=C(N)OC(c2c[nH]c3ccccc23)=C(C#N)C1c1ccc(Cl)cc1 (stereo not given) | 23 | 18 | 19 | 18 |  |  |  |  |  |  |  |  | Activity [10]: inactive; Activity [11]: inactive; Activity [12]: inactive; Activity [13]: inactive; Activity [14]: inactive; Activity [15]: inactive; Activity [16]: inactive; Activity [17]: inactive; Activity [18]: inactive; Activity [19]: inactive
25 (≈ 70.9 µM) | 27.8 (≈ 78.9 µM) | 26 (≈ 73.8 µM) | 27.2 (≈ 77.2 µM) | 1371.65 (≈ 3890 µM) | > 1000 | Cc1ccccc1C1C(C#N)=C(N)OC(c2c[nH]c3ccccc23)=C1C#N (stereo not given) | 16 | 15 | 16 | 15 | 25.8 | 27.4 | 28.3 | 32.5 | 10.4 | 17.2 | 21.4 | 25.7 | 
23.8 (≈ 62.4 µM) | 25.6 (≈ 67.1 µM) | 26.7 (≈ 70 µM) | 25.2 (≈ 66.1 µM) | < 50 | 900 (≈ 2360 µM) | CN(C)c1ccc(C2C(C#N)=C(N)OC(c3c[nH]c4ccccc34)=C2C#N)cc1 (stereo not given) | 18 | 15 | 17 | 16 | 72.1 | 73.1 | 74.6 | 75.7 | 14.4 | 18.5 | 20.5 | 26.7 | 
15.2 (≈ 44.9 µM) | 18.5 (≈ 54.7 µM) | 19.6 (≈ 57.9 µM) | 20.2 (≈ 59.7 µM) | 308.2 (≈ 911 µM) | 993.66 (≈ 2940 µM) | N#CC1=C(N)OC(c2c[nH]c3ccccc23)=C(C#N)C1c1ccccc1 (stereo not given) | 22 | 16 | 18 | 18 | 38 | 46 | 49.7 | 51.2 | 14.4 | 19.3 | 24.5 | 26.7 | 
